In PMC2119646 (The Journal of Cell Biology, 1993):

Assays:
[1] = test system: Bovine adrenal capillary endothelial cells; assay: endothelial cell migration in an inverted modified Boyden chamber; type: cell-based
Procedure, shortened: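 Bovine capillary endothelial cells at passages 10-15 were starved 24 h in DME/0.1% BSA and adhered 1-2 h at 37°C to a gelatinized filter. The chamber was reinverted, with test material in the top well, and incubated 3-4 h at 37°C. Migrated cells were counted in 10 high-power fields, in quadruplicate, with experiments repeated at least twice. Results were expressed as % of positive-control migration after background subtraction and corrected for >10% detachment.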

[2] = test system: angiogenesis in vivo; details: Table VII; source Fibronectin, others; ref Eijan et al., 1991; cited from earlier work
[3] = test system: neovascularization in the rat cornea; assay: rat cornea neovascularization assay; type: in vivo; details: Table I, Hydron pellets with TSP1 protein or fragments at 25-30 nM, without bFGF, vigorous vessel ingrowth from the limbus at 7 d = positive

TGF beta 1: Recombinant TGFβ1 purchased from R & D Sys. [reference compound]
concentrations that stimulated endothelial cell migration ([1]; TGFβ dose response, Fig. 8): 0.04 to 0.4 pM

SPWD I C*SVTC*GGGVQKRSK [Mal III]
ED50 for inhibition of migration with pure recombinant bFGF as inducer ([1]; retest of peptide with recombinant bFGF instead of conditioned media): 7 µM

bFGF: Recombinant bFGF, inducer and positive control [reference compound]
Migration of endothelial cells to upper chamber (%), Control ([1]; Table VI, addition alone: TGFβ 1 pg/ml or bFGF 10 ng/ml, no antiserum): 100%

G R G D
Small Peptides Able to Inhibit Angiogenesis In Vivo [2]: Able to Inhibit Angiogenesis In Vivo

TSP: Human thrombospondin-1 purified from platelet releasate, 450-kD trimer
Positive corneas/number implanted, Alone [3]: 0/5
Migration of endothelial cells to upper chamber (%), Control, with bFGF ([1]; Table VI, bFGF 10 ng/ml plus TGFβ 0.2 ng/ml or TSP 2.5 µg/ml, no antiserum): < 1%
ability to block endothelial cell migration stimulated by bFGF ([1]; bFGF 10 ng/ml, Fig. 4 b): complete inhibition
